{"data": "Measured values from different studies", "target": "Serine/threonine-protein kinase 3 (STK3, Homo sapiens, UniProt Q13188)", "Residues used in one study (Q13188 1-491)": "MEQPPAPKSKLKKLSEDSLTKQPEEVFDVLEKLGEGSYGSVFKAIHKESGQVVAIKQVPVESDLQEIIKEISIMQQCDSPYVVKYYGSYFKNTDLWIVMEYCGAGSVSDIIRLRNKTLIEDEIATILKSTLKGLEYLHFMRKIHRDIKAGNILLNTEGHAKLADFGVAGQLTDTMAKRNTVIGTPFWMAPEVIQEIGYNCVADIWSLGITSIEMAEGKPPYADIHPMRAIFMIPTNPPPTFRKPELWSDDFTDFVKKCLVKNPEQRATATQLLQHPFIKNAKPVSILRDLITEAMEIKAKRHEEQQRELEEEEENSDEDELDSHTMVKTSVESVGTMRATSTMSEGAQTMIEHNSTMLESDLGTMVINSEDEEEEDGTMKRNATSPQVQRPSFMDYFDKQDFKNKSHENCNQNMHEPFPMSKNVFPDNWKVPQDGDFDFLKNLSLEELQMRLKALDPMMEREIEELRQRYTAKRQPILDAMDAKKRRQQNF", "note": "Each line is one published result; the experiments were not run side by side."}
{"Compound": "CNCc1ccc(-c2cc(-c3nc(-c4ccc(S(=O)(=O)C(C)C)cc4)cnc3N)on2)cc1", "assay": "enzyme activity, inhibitor", "setting": "2 µM", "quantity": "inhibition", "value": "43%"}
{"Compound": "CC1(C)NC(=O)c2[nH]c3c(Cl)c(Cl)ccc3c2C1C#N (stereo not shown)", "assay": "thermal stability, DSF", "setting": "10 µM", "quantity": "ΔTm", "value": "0.2 °C"}
{"Compound": "COc1cc(Nc2cnc(C#N)c(O[C@H](C)CN(C)C)n2)ncc1-c1cnn(C)c1", "assay": "enzyme activity, inhibitor, radiometric", "setting": "10 µM", "quantity": "remaining activity", "value": "30%"}
{"Compound": "Cc1ccc(Nc2nccc(N(C)c3ccc4c(C)n(C)nc4c3)n2)cc1S(N)(=O)=O", "assay": "cell-free assay, inhibitor", "setting": "0.3 µM", "quantity": "inhibition", "value": "1%"}
{"Compound": "Oc1cccc(-c2nc(N3CCOCC3)c3oc4ncccc4c3n2)c1", "assay": "enzyme activity, inhibitor", "setting": "10 µM", "quantity": "remaining activity", "value": "115%"}
{"Compound": "COc1cc(Cl)c(C(=O)N[C@@H](CN[C@H]2CC[C@@H](N)CC2)Cc2ccc(C#N)cc2)cc1-c1ccc(CN[C@H](C)c2ccc(C)cc2)o1", "assay": "enzyme activity, inhibitor", "setting": "1 µM", "quantity": "remaining activity", "value": "97%"}
{"Compound": "Nc1nc(NC2CCCCC2)sc1C(=O)c1ccccc1", "assay": "enzyme activity, inhibitor", "setting": "10 µM", "quantity": "remaining activity", "value": "97%"}
{"Compound": "Cc1c(NC(=O)c2cc(C(N)=O)nc3cc(F)ccc23)c(C(F)(F)F)nn1Cc1ccc(C(C)(C)C)cc1", "assay": "cell-free assay, competition with immobilised ligand", "setting": "1 µM", "quantity": "remaining binding", "value": "90%"}
{"Compound": "CNC(=O)c1cc(Oc2ccc(NC(=O)Nc3ccc(Cl)c(C(F)(F)F)c3)cc2)ccn1", "assay": "cell-free assay, inhibitor", "setting": "10 µM", "quantity": "inhibition", "value": "-8%"}
{"Compound": "COc1ccc2cc(OCC3(C(=O)O)CN(C(=O)c4ccc(F)cc4)C3)ccc2c1", "assay": "cell-free assay, competition with immobilised ligand", "setting": "1 µM", "quantity": "remaining binding", "value": "100%"}
{"Compound": "COc1cc(/C=C/C(=O)CC(=O)/C=C/c2ccc(O)c(OC)c2)ccc1O", "assay": "enzyme activity, inhibitor", "setting": "1 µM", "quantity": "activity vs control", "value": "42%"}
{"Compound": "CN1CCN(c2cnc3c(C4CCN(C(=O)c5ccc(OC(F)(F)F)cc5N)CC4)ncnc3c2)CC1", "assay": "cell-free assay, competition with immobilised ligand", "setting": "1 µM", "quantity": "remaining binding", "value": "82%"}
{"Compound": "CC(C)(C)c1nc(-c2cccc(NS(=O)(=O)c3c(F)cccc3F)c2F)c(-c2ccnc(N)n2)s1", "assay": "enzyme activity, inhibitor, radiometric", "setting": "1 µM", "quantity": "remaining activity", "value": "94%"}
{"Compound": "CN(C)C(=O)Cn1cc(-c2nc(C3(c4ccc(-c5cnc(N)nc5)cc4)CC3)no2)cn1", "assay": "cell-free assay, competition with immobilised ligand", "setting": "1 µM", "quantity": "remaining binding", "value": "100%"}
{"Compound": "O=C1NC(=O)c2cc(Nc3ccc(F)cc3)c(Nc3ccc(F)cc3)cc21", "assay": "cell-free assay", "setting": "0.5 µM", "quantity": "remaining signal", "value": "90.7%"}
{"Compound": "N#CC1c2c([nH]c3c(Cl)c(Cl)ccc23)C(=O)NC12CCCCC2 (racemic)", "assay": "thermal stability, DSF", "setting": "10 µM", "quantity": "ΔTm", "value": "0.6 °C"}
{"Compound": "COc1cc2ncnc(Nc3ccc(Oc4ccccc4)c(C)c3C)c2cc1OC", "assay": "enzyme activity, inhibitor", "setting": "1 µM", "quantity": "inhibition", "value": "1%"}
{"Compound": "C[C@H](c1cccc(C#N)c1)n1cc(Cl)cc(C(N)=O)c1=N", "assay": "cell-free assay, competition with immobilised ligand", "setting": "1 µM", "quantity": "remaining binding", "value": "84%"}
{"Compound": "O=C(Nc1cnn(-c2csc(C(=O)NC3COC3)c2)c1)Nc1ccccc1Cl", "assay": "enzyme activity, inhibitor", "setting": "5 µM", "quantity": "remaining activity", "value": "120%"}
{"Compound": "Cc1cnc(NC2CCOCC2)nc1-n1cnc(C(=O)NC(CN)c2cc(F)cc(Cl)c2)c1 (stereo not shown)", "assay": "enzyme activity, inhibitor, radiometric", "setting": "1 µM", "quantity": "remaining activity", "value": "108%"}
{"Compound": "CN(C)S(=O)(=O)c1ccc2c(c1)/C(=C/c1cc3c([nH]1)CCCC3)C(=O)N2", "assay": "cell-free assay", "setting": "0.5 µM", "quantity": "remaining signal", "value": "24.3%"}
{"Compound": "CC(=O)C1=C(C)N(c2cccc(C(F)(F)F)c2)C(=O)N[C@@H]1c1ccc(C#N)nc1", "assay": "cell-free assay, competition with immobilised ligand", "setting": "1 µM", "quantity": "remaining binding", "value": "93.1%"}
{"Compound": "Cn1c2c(Cl)c(Cl)ccc2c2cc(N)[nH]c(=O)c21", "assay": "thermal stability, DSF", "setting": "10 µM", "quantity": "ΔTm", "value": "2.2 °C"}
{"Compound": "CN1CC(Oc2cnc(C#N)cc2-c2ccn3nc(NC(=O)C4CC4)cc3c2)C1", "assay": "enzyme activity, inhibitor", "setting": "1 µM", "quantity": "inhibition", "value": "4%"}
{"Compound": "FC(F)(F)Oc1cccc(-c2cnc3ccc(-c4ccncc4)nn23)c1", "assay": "enzyme activity, inhibitor, radiometric", "setting": "1 µM", "quantity": "activity vs control", "value": "75%"}
{"Compound": "Cn1c2c(c3ccc(Cl)c(Cl)c31)C(C#N)C1(CCCC1)NC2=O (stereo not shown)", "assay": "thermal stability, DSF", "setting": "10 µM", "quantity": "ΔTm", "value": "0.4 °C"}
{"Compound": "CC(C)(O)[C@H]1CC[C@H](Nc2ccc3ncc(-c4cccc(C(F)(F)F)c4)n3n2)CC1", "assay": "enzyme activity, inhibitor", "setting": "1 µM", "quantity": "remaining activity", "value": "73.9%"}
{"Compound": "Cn1c(=O)n(-c2ccc(C(C)(C)C#N)cc2)c2c3cc(-c4cnc5ccccc5c4)ccc3ncc21", "assay": "enzyme activity, inhibitor", "setting": "10 µM", "quantity": "remaining activity", "value": "89%"}
{"Compound": "CNc1cccc2cc(C(=O)Nc3ccc(C(=O)O)cc3)c(=O)[nH]c12", "assay": "enzyme activity, inhibitor", "setting": "10 µM", "quantity": "inhibition", "value": "4.2%"}
{"Compound": "O=C1Nc2ccc(Cl)cc2C1=Cc1cc(Cl)c(O)c(Cl)c1", "assay": "cell-free assay", "setting": "0.5 µM", "quantity": "remaining signal", "value": "31.6%"}
{"Compound": "CCN1CCN(Cc2ccc(NC(=O)c3ccc(C)c(Oc4ccnc5[nH]ccc45)c3)cc2C(F)(F)F)CC1", "assay": "target engagement in cells, inhibitor, chemoproteomics", "system": "Huh-7", "setting": "1 µM", "quantity": "inhibition", "value": "-58.9%"}
{"Compound": "Cc1ccc(C(=O)NCc2ccsc2)cc1C#Cc1cn(C(C)C)c2ncnc(N)c12", "assay": "enzyme activity, inhibitor", "setting": "1 µM", "quantity": "activity vs control", "value": "78%"}
{"Compound": "NS(=O)(=O)c1cc(NC(=O)C2(c3ccccc3Cl)CC2)ccc1Oc1cccc(Cl)c1", "assay": "cell-free assay, competition with immobilised ligand", "setting": "1 µM", "quantity": "remaining binding", "value": "94%"}
{"Compound": "CS(=O)(=O)CCNCc1ccc(-c2ccc3ncnc(Nc4ccc(OCc5cccc(F)c5)c(Cl)c4)c3c2)o1", "assay": "cell-free assay", "setting": "0.5 µM", "quantity": "remaining signal", "value": "93.7%"}
{"Compound": "Cn1c2c(c3ccc(Cl)c(Cl)c31)C(C#N)C1(CCOCC1)NC2=O (stereo not shown)", "assay": "thermal stability, DSF", "setting": "10 µM", "quantity": "ΔTm", "value": "-0.1 °C"}
{"Compound": "O=C(N[C@H]1CCCCC/C=C\\C2C[C@@]2(C(=O)O)NC(=O)[C@@H]2C[C@@H](Oc3ccncc3)CN2C1=O)OC1CCCC1 (stereo partly shown)", "assay": "binding, competition with immobilised ligand", "setting": "1 µM", "quantity": "remaining binding", "value": "76%"}
{"Compound": "Cc1ccc(C(=O)Nc2ccc(CN3CCN(C)CC3)c(C(F)(F)F)c2)cc1C#Cc1cnc2cccnn12", "assay": "enzyme activity, inhibitor", "setting": "23.5 nM", "quantity": "remaining activity", "value": "97%"}
